ChEMBL document CHEMBL1144404, “Aminoimidazolylmethyluracil analogues as potent inhibitors of thymidine phosphorylase and their bioreductive nitroimidazolyl prodrugs” (J Med Chem, 2005)

Experiments:
[1] = molecular target: T1, Thymidine phosphorylase (Homo sapiens) (UniProt P19971); assay: Ratio of Kcat to Km against human thymidine phosphorylase
T1 sequence (whole entry): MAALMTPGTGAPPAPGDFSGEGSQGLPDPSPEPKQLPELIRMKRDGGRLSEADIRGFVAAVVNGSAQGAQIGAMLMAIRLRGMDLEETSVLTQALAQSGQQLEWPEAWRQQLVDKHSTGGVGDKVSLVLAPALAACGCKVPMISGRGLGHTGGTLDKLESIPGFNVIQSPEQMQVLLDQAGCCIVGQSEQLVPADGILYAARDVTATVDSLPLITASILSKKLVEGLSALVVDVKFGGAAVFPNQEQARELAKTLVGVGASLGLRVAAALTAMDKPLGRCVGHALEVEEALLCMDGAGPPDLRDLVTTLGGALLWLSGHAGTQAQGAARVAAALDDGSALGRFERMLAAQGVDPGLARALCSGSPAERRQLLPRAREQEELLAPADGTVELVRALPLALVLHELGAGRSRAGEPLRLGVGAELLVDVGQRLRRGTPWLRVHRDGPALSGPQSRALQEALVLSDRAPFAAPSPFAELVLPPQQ
Method in brief: (§1)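 Recombinant human TP expressed in V79 Chinese hamster cells, 0.065 absorbance unit per assay. Continuous spectrophotometric assay at 355 nm, 25 °C, 0.1 M phosphate buffer pH 7.4, 0.2 mL total volume, with 5-nitro-2'-deoxyuridine as substrate; kinetic constants from initial rates.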

[2] = molecular target: T1, Thymidine phosphorylase (Homo sapiens); assay: Catalytic constant against human thymidine phosphorylase; method in brief: as §1
[3] = molecular target: Thymidine phosphorylase (Escherichia coli K-12) (UniProt P07650); assay: Catalytic constant against Escherichia coli thymidine phosphorylase
Method in brief: (§2)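 Continuous UV assay at 355 nm and 25 °C in 0.2 mL of 0.1 M potassium phosphate pH 7.4, using recombinant E. coli TP (ca. 0.00883 units per assay) added to start the reaction. Substrate is thymidine or 5-nitro-2'-deoxyuridine; phosphorolysis to 5-nitrouracil followed (εM 13300 M-1 cm-1 for substrate).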

[4] = molecular target: Thymidine phosphorylase (Escherichia coli K-12) (UniProt P07650); assay: Ratio of Kcat to Km for Escherichia coli thymidine phosphorylase; method in brief: as §2

Sequence of Thymidine phosphorylase (Escherichia coli K-12) (P07650 whole entry, looked up): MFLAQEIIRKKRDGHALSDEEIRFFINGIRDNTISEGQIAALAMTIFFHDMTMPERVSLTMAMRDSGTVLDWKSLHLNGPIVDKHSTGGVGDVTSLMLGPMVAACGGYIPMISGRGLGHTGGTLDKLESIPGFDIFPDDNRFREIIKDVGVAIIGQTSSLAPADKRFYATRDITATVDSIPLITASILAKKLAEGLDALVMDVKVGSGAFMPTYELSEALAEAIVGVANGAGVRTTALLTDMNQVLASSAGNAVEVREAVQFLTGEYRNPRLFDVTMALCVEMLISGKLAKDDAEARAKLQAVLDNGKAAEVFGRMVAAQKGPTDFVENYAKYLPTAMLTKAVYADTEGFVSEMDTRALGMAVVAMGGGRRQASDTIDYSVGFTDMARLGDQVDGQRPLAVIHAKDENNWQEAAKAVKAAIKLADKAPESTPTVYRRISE

Row | SMILES | Ratio [1] [M⁻¹ s⁻¹] | k cat [2] [s⁻¹] | k cat [3] [s⁻¹] | Ratio [4] [M⁻¹ s⁻¹]
1 | O=c1[nH]c(=O)n([C@H]2C[C@H](O)[C@@H](CO)O2)cc1[N+](=O)[O-] | 18000 | 2.88 | 20 | 87000
2 | Cc1cn([C@H]2C[C@H](O)[C@@H](CO)O2)c(=O)[nH]c1=O | – | – | 1770 | 7.4e+06
